Screens deposited in PubChem BioAssay by several laboratories.
Tn6 DDE FP – inhibitors of Tn6 peptide binding to fibrin DD(E), primary screen, biochemical, fluorescence polarization, human fibrin, Tn6 probe. actives 0.21% (n = 370,000). AID 720509, 2013. inhibition, % at 8.3 µM. Fibrin DD(E) TRITC-Tn6 fluorescence polarization displacement. Fibrinogen beta chain (Homo sapiens), P02675;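 active = inhibition above a per-campaign cutoff: mean of compounds within control limits plus 3 SD, cut at about 15% in these data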;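 also: 0% = median of all compound wells on the plate and 100% = blocking peptide control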
ADAM17 inh – ADAM17 inhibitors, primary screen, biochemical, QFRET; Disintegrin and metalloproteinase domain-containing protein 17 (Homo sapiens), P78536; recombinant ADAM17, EDANS/DABCYL FRET peptide cleavage; inhibition, % at 6.95 µM; actives 0.83% (n = 370,000);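 active = inhibition above the mean of compounds lying between control limits plus 3 SD, set per campaign, cut at about 8.5% in these data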;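 also: 0% = DMSO-only wells as the low control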
Target sequence (P78536 215-824 limits assumed): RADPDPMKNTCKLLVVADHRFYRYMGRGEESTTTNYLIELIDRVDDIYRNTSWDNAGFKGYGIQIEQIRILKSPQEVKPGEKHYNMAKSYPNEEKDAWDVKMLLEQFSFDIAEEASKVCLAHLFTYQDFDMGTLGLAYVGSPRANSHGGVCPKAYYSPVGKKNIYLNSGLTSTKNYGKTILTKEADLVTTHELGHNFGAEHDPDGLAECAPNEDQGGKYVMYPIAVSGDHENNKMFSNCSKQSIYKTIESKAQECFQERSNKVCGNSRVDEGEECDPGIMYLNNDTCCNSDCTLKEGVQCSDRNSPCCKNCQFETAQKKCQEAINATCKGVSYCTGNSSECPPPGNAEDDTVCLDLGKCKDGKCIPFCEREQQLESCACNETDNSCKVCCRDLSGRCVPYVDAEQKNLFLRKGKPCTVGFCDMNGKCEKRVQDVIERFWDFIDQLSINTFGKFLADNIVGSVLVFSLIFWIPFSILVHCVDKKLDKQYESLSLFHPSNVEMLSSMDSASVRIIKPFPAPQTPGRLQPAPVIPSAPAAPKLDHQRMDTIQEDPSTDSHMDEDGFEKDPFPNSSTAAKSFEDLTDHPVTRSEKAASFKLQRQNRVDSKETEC
ADAM10 inh – human ADAM10 inhibitors, primary screen, biochemical, QFRET, HTS; recombinant ADAM10, EDANS/DABCYL FRET peptide cleavage, 3 h; AID 720582, 2013; actives 0.62% (n = 370,000); Disintegrin and metalloproteinase domain-containing protein 10 (Homo sapiens), O14672; inhibition, % at 7 µM;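 active = inhibition above a per-campaign cutoff equal to the mean of compounds falling between control-based bounds plus 3 SD, cut at about 20% in these data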;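 also: 0% = DMSO wells while the 100% control is not disclosed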
Tn7 DDE FP – inhibitors of Tn7 peptide binding to fibrin DD(E), primary screen, biochemical, fluorescence polarization, human fibrin, Tn7 probe; inhibition, % at 8.3 µM; FP displacement of FITC-Tn7 peptide from fibrin DD(E); 0% = median of compound wells per plate; actives 0.13% (n = 370,000);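 active = inhibition above the mean of compounds falling within the control limits plus 3 SD of them, cut at about 14% in these data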;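 also: 0% = plate median of compound wells and 100% = 10 µM Aha-Tn7 peptide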
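Test system: human clot-derived fibrin DD(E) complex / Quantity: 2 µM final DD(E) protein / Incubation: 10 min plus 3 h, room temperature / Measured by: fluorescence polarization / Benchmarks: high control of 10 µM Aha-Tn7 peptide / Replicates: singlicate testing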
MT1-MMP act inh – blockers of MT1-MMP proenzyme processing, primary screen, HT1080 RFP-PRO-GFP cells, GFP/RFP fluorescence; Matrix metalloproteinase-14 (Homo sapiens), P50281; GFP/RFP ratio fluorescence, overnight; percent of plate control window, DMSO zero; GFP/RFP ratio change, % at 20 µM; actives 0.061% (n = 360,000); AID 651647, 2012;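 active = GFP/RFP ratio change of at least 30% with cell ATP level not reduced by more than half and red fluorescence within 50% of control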
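Test system: HT1080 cells expressing an RFP-PRO-GFP fluorescent reporter construct / Compound dosing: single-point 20 µM compound, 1% DMSO / Schedule: cells overnight before dosing, compound overnight, 37 °C, 5% CO2 / Evaluation: GFP/RFP fluorescence ratio / Control set: DMSO and RFP-L50D-GFP cell wells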
ADAM10 confirm – human ADAM10 inhibitors, confirmation, biochemical, QFRET, triplicate; shares compounds with ADAM10 inh; ADAM10 QFRET peptide cleavage, EDANS fluorescence; inhibition, % at 6.95 µM; actives 1% (n = 2,100); AID 743208, 2013;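 active = inhibition above about 20% chosen separately for each screening run, limit read from the data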;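 also: 0% = DMSO wells and 100% = marimastat wells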
ADAM17 counter – ADAM17 inhibitors, counter-screen for ADAM10 exosite inhibitor project, biochemical, QFRET, high throughput; shares compounds with ADAM10 inh; ADAM17 QFRET peptide cleavage, EDANS fluorescence; inhibition, % at 6.95 µM; actives 0.5% (n = 2,100);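 active = mean triplicate inhibition above the solvent-only control wells' mean plus 3 SD, cut at about 12% in these data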;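 also: 0% = DMSO wells and 100% = marimastat wells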
ADAM10 counter – ADAM10 inhibitors, counter-screen for ADAM17 exosite inhibitor project, biochemical, FRET, human ADAM10; shares compounds with ADAM17 inh; recombinant ADAM10, EDANS/DABCYL FRET peptide cleavage, 3 h; inhibition, % at 6.95 µM; actives 47% (n = 2,900); AID 743256, 2014;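 active = mean inhibition over the triplicate runs exceeds the activity threshold set in the earlier primary screen, cut at about 20% in these data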;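 also: 0% = DMSO wells and 100% = marimastat wells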
ADAM17 confirm – ADAM17 inhibitors, hit retest, confirmation, biochemical, QFRET peptide cleavage; shares compounds with ADAM17 inh; recombinant ADAM17, EDANS/DABCYL QFRET peptide cleavage; inhibition, % at 6.95 µM; actives 65% (n = 2,900); AID 743257, 2014;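 active = mean inhibition across replicates above the hit cutoff set in the primary screen, cut at about 8.5% in these data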;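 also: 0% = DMSO wells and 100% = marimastat wells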
* marks the source's active call; other numbers are inactive results; x = no result shown. The list is not random: actives were taken first. Their share in the collection is about 1.6%.

SMILES	Tn6 DDE FP	ADAM17 inh	ADAM10 inh	Tn7 DDE FP	MT1-MMP act inh	ADAM10 confirm	ADAM17 counter	ADAM10 counter	ADAM17 confirm
CCN(CC)c1ccc2cc(C=O)c(=O)oc2c1	4.5	-12.7	-54.1	-62.7	-32.3	x	x	x	x
CC(/C=C1\SC(=O)N(CC(=O)Nc2cccc(O)c2)C1=O)=C\c1ccccc1	9.6	13.0*	28.6*	7.9	0.6	11.6	4.3	23.5*	14.6*
CC1(C(=O)N2CCC(CC3CC(c4ccc(Cl)cc4)=NO3)(C(=O)NCC3CCCCC3)CC2)CC1 (configuration not stated)	5.2	-2.2	-0.4	-0.5	-3.9	x	x	x	x
COc1ccc(NC(=O)c2ccc3c(c2)NC(=O)CS3)cc1	0.4	9.5*	4.5	-2.8	2.7	x	x	9.4	6.3
CC1C(=O)C(C)C(c2cc(Br)ccc2O)NC1c1cc(Br)ccc1O (configuration not stated)	-1.1	15.0*	34.3*	0.7	6.1	10.3	3.2	-257.3	-21.5
CN(C)c1ccc(-c2csc(C(O)c3ccccc3)n2)cc1 (configuration not stated)	-5.6	1.2	-2.0	-3.5	0.9	x	x	x	x
COc1ccc(OC(F)(F)F)cc1CC1(C)C(=O)Nc2ccc(S(=O)(=O)NC3CCCCC3)cc21 (configuration not stated)	7.8	10.2*	22.9*	-2.8	-17.0	0.0	0.7	40.2*	18.4*
COC(=O)[C@]12C[C@H](CC(=O)NCc3cccc(C(F)(F)F)c3)C(=O)N(CCc3ccc(OC)c(OC)c3)C1=C[C@H](C1CCCC1)O[C@@H]2C	-10.1	9.0*	27.7*	-4.4	x	7.6	1.6	27.0*	12.0*
C/C=C(/C)C(=O)Nc1cccc(C2=NOC3(C2)C[C@@H](C(N)=O)N(C(=O)CC)C3)c1 (some centres not stated)	6.8	-5.0	-8.4	0.3	2.0	x	x	x	x
COc1cccc(NC(=O)CN(C)C(=O)CN2C(=O)NC3(CCCC3)C2=O)c1	-8.4	-5.0	-3.8	4.6	-4.0	x	x	x	x
CCCCC(=O)Nc1ccc(NC(=S)NC(=O)CC)cc1OC	-3.0	-1.4	1.5	-3.7	5.3	x	x	x	x
Cc1cccc(-c2nnc(SCC(=O)c3ccc(F)cc3)n2C)c1	-5.5	1.1	-1.5	-5.3	x	x	x	x	x
C/C(=N/Nc1ccc([N+](=O)[O-])cc1)c1ccc(C)cc1C	3.5	9.6*	23.1*	-9.8	-8.2	7.5	2.5	18.9	14.9*
Nc1[nH]c(C(=O)c2ccc(Cl)cc2)c(-c2ccc(Br)cc2)c1C(=O)NCc1ccc(Cl)cc1Cl	3.1	-4.4	-10.8	-1.6	x	x	x	x	x
COC(=O)[C@]12C[C@H](CC(=O)NCCc3ccccc3OC)C(=O)N(Cc3cccc4ccccc34)C1=C[C@H](C(C)C)O[C@@H]2C1CC1	4.1	10.8*	22.2*	-2.4	x	8.0	2.5	27.4*	16.9*
Cc1cc(NS(=O)(=O)c2ccc(NC(=O)CSc3nnc(-c4ccccn4)n3Cc3ccco3)cc2)nc(C)n1	-10.2	2.0	-10.2	-3.9	x	x	x	x	x
COC(=O)c1cc2c(c3c4cc(OC)ccc4n(S(=O)(=O)c4cccc(C)c4)c13)C(=O)N(Cc1ccccc1OC)C2	-3.4	-1.5	-7.3	1.5	x	x	x	x	x
CCOC(=O)C1=CN(Cc2cccc(F)c2)S(=O)(=O)NC1CCc1ccccc1 (configuration not stated)	-6.7	11.9*	21.1*	-3.4	-2.3	8.7	2.9	50.7*	19.7*
Clc1ccccc1Cn1nnc2c(N3CCCC3)ncnc21	3.5	-4.0	-3.7	5.3	1.5	x	x	x	x
Cc1ccc(NC(=O)CSc2nnc(-c3cccnc3)n2Cc2ccco2)c(C)c1	0.1	2.4	-7.4	5.8	x	x	x	x	x
Cc1ccc(S(=O)(=O)N(Cc2ccc(Cl)cc2)c2ccccc2C(=O)NCc2ccco2)cc1	-2.9	10.7*	22.3*	-5.2	-6.9	6.5	2.0	19.4	11.8*
COc1cccc([C@@H](NC(=O)C(F)(F)F)[C@@H]2CCCC=C2c2ccccc2)c1	1.4	0.3	7.6	-3.8	x	x	x	x	x
COc1cccc(NC(=O)C(Sc2nnc(Nc3ccccc3C)s2)c2ccccc2)c1 (configuration not stated)	-2.6	14.0*	32.7*	-5.5	4.4	8.7	2.5	29.2*	15.4*
CCOC(=O)c1ccc(NS(=O)(=O)c2cnc[nH]2)cc1	5.1	9.3*	-10.2	-4.3	-3.8	x	x	-4.1	-2.5
COc1ccc(NCC(=O)Nc2ccc(Br)cc2F)c(OC)c1	-5.4	10.3*	5.2	-5.4	15.5	x	x	26.9*	9.3*
COC(=O)[C@]12C[C@H](CC(=O)NCc3cccc(C(F)(F)F)c3)C(=O)N(Cc3ccco3)C1=C[C@H](C(C)C)O[C@@H]2C1CC1	3.7	11.8*	24.3*	7.6	x	1.9	2.1	49.4*	24.2*
Cc1ccc(C)c(NC(=O)C2CCCN2S(=O)(=O)c2cccc3cccnc23)c1 (configuration not stated)	0.8	2.2	5.5	4.9	x	x	x	x	x
